Test results reported in ChEMBL document CHEMBL1149461, “Synthesis and structure-activity relationship studies of CD4 down-modulating cyclotriazadisulfonamide (CADA) analogues” (J Med Chem, 2006).

Key:
MT4 [1] = experiment: Inhibition of CD4 antigen expression in MT4 cells; assay type: functional, cell-based; details: Homo sapiens
Procedure, shortened: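 MT-4 cells were labelled with FITC-conjugated anti-CD4 mAb to read surface CD4 by mean fluorescence intensity. IC50 is the concentration giving 50% loss of cell-surface CD4. Top concentrations tested were 15 or 75 µM. Where 50% reduction was not reached, the value is reported as a lower limit based on the highest concentration used.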

[2] = system: Human immunodeficiency virus 1; experiment: Antiviral activity against HIV1 NL4.3 in MT4 cells; assay type: functional, organism-based; details: Human immunodeficiency virus 1, NL4.3, MT4
MT4 [3] = experiment: Cytotoxicity against MT4 cells; assay type: functional; details: Homo sapiens

Compound | IC50 [2] [nM] | IC50 (MT4 [1]; read-out: IC50) [nM] | IC50 (MT4 [1]; read-out: Log IC50 (converted)) [nM] | CC50 (MT4 [3]) [µM]
C=C1CN(S(=O)(=O)c2ccc(C)cc2)CCCN(Cc2ccccc2)CCCN(S(=O)(=O)c2cccc3c(N(C)C)cccc23)C1 | 9500 | 1300 | 1290 | > 75
C=C1CN(S(=O)(=O)c2ccc(OC)cc2)CCCNCCCN(S(=O)(=O)c2ccc(OC)cc2)C1 | 6300 | 5300 | 5250 | 43
C=C1CN(S(=O)(=O)c2ccc(Br)cc2)CCCN(C(=O)OCC)CCCN(S(=O)(=O)c2ccc(Br)cc2)C1 | – | 12400 | 12300 | 29
C=C1CN(S(=O)(=O)c2ccc(C)cc2)CCCN(CC2CCCCC2)CCCN(S(=O)(=O)c2cccc3c(N(C)C)cccc23)C1 | 1800 | 610 | 617 | 49

Continued by falling IC50 [2], values first:

IC50 [2] [nM] | Compound | IC50 (MT4 [1]; read-out: IC50) [nM] | IC50 (MT4 [1]; read-out: Log IC50 (converted)) [nM] | CC50 (MT4 [3]) [µM]
630 | C=C1CN(S(=O)(=O)c2ccc(OC)cc2)CCCN(CCC(C)C)CCCN(S(=O)(=O)c2ccc(OC)cc2)C1 | 290 | 288 | 53
620 | C=C1CN(S(=O)(=O)c2ccc(OC)cc2)CCCN(Cc2ccccc2)CCCN(S(=O)(=O)c2ccc(OC)cc2)C1 | 220 | 219 | 26
